The text below walks through data of ChEMBL document CHEMBL2177013, “Synthesis and biological evaluation of tylophorine-derived dibenzoquinolines as orally active agents: exploration of the role of tylophorine e ring on biological activity” (J Med Chem, 2012).

Series [1] in a line: Volume of distribution at steady state in Sprague-Dawley rat at 1.5 mg/kg, iv by HPLC-MS method. The class given is ADME, organism-based. The arrangement: dose 1.5 mg/kg, route intravenous. Conditions: in vivo, read-out: Vdss. The gist of the method: (§1)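 Male rats (330−380 g, 9−10 weeks old) fitted with a jugular vein cannula 1 day before dosing and fasted; 1.5 mg/kg given iv or orally in DMA/PEG400 (50/50, v/v), n = 3. Blood (150 μL) drawn at 0, 2, 5 (iv only), 15, 30 min and 1, 2, 4, 6, 8, 12, 24 h. Plasma analysed by HPLC-MS; parameters by noncompartmental analysis.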

Series [2] can be described thus: AUC (0 to infinity) in Sprague-Dawley rat at 1.5 mg/kg, iv by HPLC-MS method. Type of series: ADME, organism-based. Details: time infinity, dose 1.5 mg/kg, route intravenous. Conditions: plasma. The gist of the method:
as §1

Series [3] can be described thus: Tmax in Sprague-Dawley rat at 1.5 mg/kg, po by HPLC-MS method. The arrangement: dose 1.5 mg/kg, route oral. Conditions: in vivo. Type of series: ADME, organism-based. The gist of the method:
as §1

A short description of series [4]: Cmax in Sprague-Dawley rat at 1.5 mg/kg, po by HPLC-MS method. The arrangement: dose 1.5 mg/kg, route oral. The class given is ADME, organism-based. The conditions noted are these: in vivo. The gist of the method: as §1
The nature of series [5]: AUC (0 to infinity) in Sprague-Dawley rat at 1.5 mg/kg, po by HPLC-MS method. The class given is ADME, organism-based. Details: time infinity, dose 1.5 mg/kg, route oral. Conditions: plasma. A digest of the protocol: as §1
Series [6] in a line: Apparent elimination half life in Sprague-Dawley rat at 1.5 mg/kg, iv by HPLC-MS method. Conditions: in vivo, read-out: betat1/2(app) (converted). Details: dose 1.5 mg/kg, route intravenous. The class given is ADME, organism-based. The gist of the method:
as §1

The nature of series [7]: Clearance in Sprague-Dawley rat at 1.5 mg/kg, iv by HPLC-MS method. The class given is ADME, organism-based. Conditions: in vivo. Details: dose 1.5 mg/kg, route intravenous. A digest of the protocol: as §1
Series [8] can be described thus: Apparent elimination half life in Sprague-Dawley rat at 1.5 mg/kg, po by HPLC-MS method. Details: dose 1.5 mg/kg, route oral. Conditions: in vivo, read-out: betat1/2(app) (converted). The class given is ADME, organism-based. The gist of the method:
as §1

Series [9] in a line: Oral bioavailability in Sprague-Dawley rat at 1.5 mg/kg by HPLC-MS method. Type of series: ADME, organism-based. The conditions noted are these: in vivo. The gist of the method: as §1
The test system of series [10] is RAW264.7. Briefly: Reduction in LPS/INFgamma-induced COX2 protein expression in mouse RAW264.7 cells incubated for 20 hrs by Western blotting. The class given is functional, cell-based. A digest of the protocol:
(§2)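 LPS/IFNγ-stimulated RAW264.7 cells treated with compound for 20 h. iNOS, COX-2 and GAPDH detected by Western blot; representative of at least three independent experiments.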

For series [11], the system named is RAW264.7. Briefly: Antiinflammatory activity in mouse RAW264.7 cells assessed as inhibition of LPS-induced nitric oxide production incubated for 18 hrs by nitrate/nitrite assay. Type of series: functional, cell-based. The conditions noted are these: RAW264.7, 18 h. The gist of the method: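 RAW264.7 seeded 65000 cells/well, cultured 24 h, then medium replaced with complete medium containing IFNγ (20 ng/mL)/LPS (5 μg/mL) plus compound at various concentrations for 18 h; nitric oxide measured by Nitrate/Nitrite kit. EC50 as mean of at least three experiments, each in duplicate.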

Series [12] relates to Transmissible gastroenteritis virus. Briefly: Antiviral activity against Transmissible gastroenteritis virus infected in ST cells assessed as reduction in N-protein expression pre-treated before virus infection measured 16 hrs post virus infection by Western blotting. Type of series: functional, organism-based. The gist of the method:
(§3)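 ST cells pretreated with compound, then infected with TGEV. Western blot for nucleocapsid (N) protein, caspase 3 (cleavage of procaspase 3) and GAPDH at 16 hpi. Representative of at least three independent experiments.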
Background: Immunoblotting shows a protein as a band on a membrane.

Series [13] concerns A549. Briefly: Induction of c-Jun protein accumulation in human A549 cells incubated for 24 hrs by Western blotting. Type of series: functional, cell-based.
The test system of series [14] is NCI-H460. Briefly: Induction of c-Jun protein accumulation in human NCI-H460 cells incubated for 24 hrs by Western blotting. Type of series: functional, cell-based.
Series [15] in a line: Solubility in DMA. Type of series: physicochemical.
The nature of series [16]: Solubility in DMSO. Type of series: physicochemical. The gist of the method: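 Compound dissolved in DMSO with sonication; maximal volume before precipitation measured and used to calculate saturation solubility.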
For series [17], the system named is MCF7. Briefly: Growth inhibition of human MCF7 cells. The class given is functional. A digest of the protocol: (§4)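 Cells seeded per well: NUGC-3 4500, HONE-1 6000, MCF-7 6500, NCI-H460 2500, HepG2 10000, A549 5000; A549 grown in RPMI 1640 with 2 g/L NaHCO₃, 2 mM L-glutamine and 10% FBS. GI₅₀ = concentration giving 50% growth inhibition, mean of at least three experiments each in duplicate. Paclitaxel served as positive control.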

Series [18] deals with NCI-H460. Description: Growth inhibition of human NCI-H460 cells. The class given is functional. The gist of the method: as §4
The subject of series [19] is Transmissible gastroenteritis virus. Briefly: Antiviral activity against Transmissible gastroenteritis virus infected in ST cells pre-treated 2 hrs before virus infection measured 6 hrs post virus infection by immunofluorescent assay. The conditions noted are these: Alphacoronavirus 1, ST. Type of series: functional, organism-based. A digest of the protocol:
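ST cells, with or without 2 h compound pretreatment (10 concentrations), infected with TGEV at MOI 10. Immunofluorescence with anti-spike and anti-nucleocapsid antibodies at 6 hpi. EC50 from dose–response curves, mean of at least three experiments, each in duplicate.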

The nature of series [20]: Growth inhibition of human HONE1 cells. The class given is functional. A digest of the protocol: as §4
Series [21] relates to NCI-H460. Description: Down regulation of cyclin A2 expression in human NCI-H460 cells incubated for 24 hrs by Western blotting. Type of series: functional, cell-based.
The subject of series [22] is Murine hepatitis virus. Description: Antiviral activity against Murine hepatitis virus JHM infected in mouse DBT cells assessed as reduction in N-protein expression at 0.2 to 2 uM pre-treated 1 hr before virus infection and measured 24 hrs post infection by immunofluorescent assay. The class given is functional, organism-based. A digest of the protocol: (§5)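 DBT murine astrocytoma cells in DMEM/10% heat-inactivated FBS, seeded 2.8 × 10⁵ cells/well the day before infection. Medium switched to DMEM/2% FBS, compound added 1 h before MHV-JHM infection at MOI 0.005. Cytopathic effect viewed by phase contrast and N protein by immunofluorescence at 24 hpi.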

Series [23] has as its system SF-268. Briefly: Growth inhibition of human SF268 cells. Type of series: functional. The gist of the method:
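SF-268 glioblastoma cells seeded 7500 cells/well in 96-well plates; growth inhibition measured with compound. GI50 as mean of at least three experiments, each in duplicate; paclitaxel positive control.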

Series [24] deals with MCF7. Briefly: Down regulation of cyclin A2 expression in human MCF7 cells incubated for 24 hrs by Western blotting. Type of series: functional, cell-based.
Series [25] can be described thus: Oral bioavailability in Sprague-Dawley rat at 3 mg/kg by HPLC-MS method. Type of series: ADME, organism-based. The conditions noted are these: in vivo. A digest of the protocol: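 Male rats (330−380 g, 9−10 weeks), jugular vein cannula implanted 1 day before, fasted. 3 mg/kg given iv or orally (n = 3) in DMA/PEG400 30/70 v/v. Blood (150 μL) drawn at 0, 2, 5 (iv only), 15, 30 min and 1, 2, 4, 6, 8, 12, 24 h; plasma analysed by HPLC-MS; noncompartmental analysis.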

Series [26] is described as follows: Cytotoxicity against mouse RAW264.7 cells. Type of series: cell-based. The gist of the method:
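RAW264.7 cells stimulated with LPS/IFNγ and compound-treated in parallel with the NO assay; CC50 taken as concentration giving 50% inhibition of cell growth. Mean of at least three experiments, each in duplicate.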

For series [27], the system named is MCF7. Description: Induction of c-Jun protein accumulation in human MCF7 cells incubated for 24 hrs by Western blotting. The class given is functional, cell-based.
Series [28] has as its system Transmissible gastroenteritis virus. Briefly: Antiviral activity against Transmissible gastroenteritis virus infected in ST cells assessed as reduction in caspase-3 activation pre-treated before virus infection measured 16 hrs post virus infection by Western blotting. The class given is functional, organism-based. The gist of the method:
as §3

The subject of series [29] is Murine hepatitis virus. Description: Antiviral activity against Murine hepatitis virus JHM infected in mouse DBT cells assessed as reduction in virus-induced cytopathic effect at 0.2 to 2 uM pre-treated 1 hr before virus infection and measured 24 hrs post infection by phase contrast microscopy. Type of series: functional, organism-based. The gist of the method: as §5

Series [30] has as its system A549. Description: Down regulation of cyclin A2 expression in human A549 cells incubated for 24 hrs by Western blotting. The class given is functional, cell-based.
Series [31] deals with NUGC-3. Briefly: Growth inhibition of human NUGC3 cells. The class given is functional. The gist of the method: as §4
Series [32] deals with RAW264.7. Description: Reduction in LPS/INFgamma-induced iNOS protein expression in mouse RAW264.7 cells incubated for 20 hrs by Western blotting. The class given is functional, cell-based. A digest of the protocol:
as §2

≈ marks a conversion by molar mass, not a printed value. Calls of active or inactive are those of the source. The calls are words filed in the database; no cut-off is given here.

Regarding `COc1cc2c(cc1OC)[C@@H]1[C@@H](O)[C@@H]3CCC(=O)N3C[C@@H]1c1cc(OC)c(OC)cc1-2` [TYLOPHOVATINE C], in [1], the Vd amounted to 12.4 L/kg. The AUC(0-inf) stood at 448 ng·h/mL in series [2] and 453 ng·h/mL in [5]. Further, the time to peak (Tmax) in series [3] amounted to 4.3 h. Besides, the highest level in series [4] (Cmax) was 39 ng/mL. Moreover, the values for the half-life in series [6] and in [8] were 4.6 h and 7.6 h, respectively. Further, the clearance in series [7] is 37.6 mL/min/kg. Besides, the bioavailability in [9] stood at 54.3%.

With `COc1cc2c3c(c4cc(OC)c(OC)cc4c2cc1OC)CN1CCC[C@@H]1C3` [TYLOPHORINE], the result in [10], in [12], in [13], in series [14], in series [21] and in series [22] was Active. Further, the outcome in series [24], in [27], in [28], in series [29], in series [30] and in [32] was Active. The values for the EC50 in series [11] and in [19] were 270 nM and 80 nM, respectively. For the same molecule, the solubility entry in [15] was “soluble”; in series [16], 10 mM (≈ 3930 µg/mL). Also, the GI50 in [17] was 240 nM; in series [18], 230 nM; in series [20] it was 270 nM; in [23], 270 nM; in [31], 190 nM. In series [25], this molecule registered a bioavailability of 66%. Further, in series [26], half-maximal cytotoxicity (CC50) was put at 1240 nM.

What is called AUC(0-inf) is total exposure, with the tail of the curve extrapolated. The low end stands for less exposure, the high end for more exposure. For orientation: Tmax means the time at which the peak concentration occurs. As a reminder, the Cmax is the maximum level reached in the sampled fluid or tissue. By clearance is commonly meant a measure of how efficiently the substance is removed, as volume per time. Higher therefore signals efficient removal. The bioavailability is the share of a dose that reaches the circulation, judged against a reference dose that is usually intravenous. Read a low bioavailability as little systemic uptake. Usually EC50 stands for the concentration that produces a half-maximal response. Broadly, the solubility is how much of the substance goes into solution per volume. A lower solubility goes with a poorly soluble substance. For orientation: GI50 means the concentration that inhibits growth by half. Usually CC50 stands for the concentration that lowers cell viability or growth by half.
